From ChEMBL document CHEMBL3414559, “Novel C-4 heteroaryl 13-cis-retinamide Mnk/AR degrading agents inhibit cell proliferation and migration and induce apoptosis in human breast and prostate cancer cells and suppress growth of MDA-MB-231 human breast and CWR22Rv1 human prostate tumor xenografts in mice” (J Med Chem, 2015)
Calls of active or inactive are those of the source. The calls are words filed in the database; no cut-off is given here.

Legend:
CWR22R [1] = assay: Antitumor activity against human CWR22Rv1 cells xenografted in SCID mouse assessed as increase in Bad protein expression at 20 mg/kg, ip dosed once daily for 5 days per week for 28 days by SDS-PAGE and Western blotting method; type: functional, organism-based; set-up: dose 20 mg/kg
Procedure, shortened: (§1)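 CWR22Rv1 cells (1 × 10⁶) implanted subcutaneously in male SCID mice, castrated; at ~100 mm³ tumors, randomized (n = 6/group) to vehicle (40% β-cyclodextrin in ddH₂O) or drug ip in same vehicle once daily, 5 days/week for 28 days. Tumor lysates made in RIPA buffer, 50 μg protein from pooled samples (n = 6) on 10% SDS–PAGE, immunoblotted; GAPDH as loading control.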

LNCaP [2] = assay: Reduction in cell viability in human LNCAP cells at 5 uM after 72 hrs by MTT assay; type: functional, cell-based
Procedure, shortened: (§2)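 LNCaP cells transfected with 100 nM AR and/or Mnk1 siRNA (or scrambled control) by lipofection for 18 h, washed twice with PBS, returned to growth medium; drug added 24 h later, viability read by MTT after 72 h. Untransfected cells treated alike. Knockdown confirmed by immunoblot; three independent experiments, normalized to control cells.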

LNCaP [3] = assay: Reduction in cell viability in human LNCAP cells in presence of AR siRNA at 2.5 uM and 5 uM after 72 hrs by MTT assay; type: functional, cell-based; procedure, shortened: as §2
LNCaP [4] = assay: Reduction in cell viability in human LNCAP cells in presence of Mnk1 siRNA at 2.5 uM and 5 uM after 72 hrs by MTT assay; type: functional, cell-based
Procedure, shortened: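 LNCaP cells in RPMI 1640 with 10% FBS were transfected with 100 nM Mnk1 siRNA (Lipofectamine 2000) for 18 h, with scrambled siRNA as control. After two PBS washes they were returned to growth medium, dosed 24 h later, and harvested after 72 h. Viability was read by MTT and normalized to control cells, as mean ± SEM of three independent experiments.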

[5] = Antitumor activity against human CWR22Rv1 cells xenografted in SCID mouse assessed as tumor growth at 20 mg/kg, ip dosed once daily for 5 days per week for 28 days; type: functional, CWR22R; settings: route intraperitoneal
Procedure, shortened: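 Castrated male SCID mice carrying subcutaneous CWR22Rv1 tumors (1 × 10⁶ cells implanted; ~100 mm³ at randomization, n = 6/group) given ip drug in 40% β-cyclodextrin/ddH₂O once daily, 5 days/week for 28 days; vehicle controls. Tumor volume followed; %T/C = median treated volume/median control volume at day 28 × 100. Body weight tracked as toxicity marker.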

[6] = Antitumor activity against human CWR22Rv1 cells xenografted in SCID mouse assessed as inhibition of tumor growth at 20 mg/kg, ip dosed once daily for 5 days per week for 28 days; type: functional, CWR22R; settings: 22Rv1, ip, route intraperitoneal, read-out: TGI
Mus musculus = assay: Toxicity in human CWR22Rv1 cells xenografted SCID mouse assessed as effect on body weight at 20 mg/kg, ip dosed once daily for 5 days per week for 28 days; type: organism-based; set-up: dose 20 mg/kg, route intraperitoneal; settings: in vivo
Procedure, shortened: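 Castrated male SCID mice carried subcutaneous CWR22Rv1 tumors (1 × 10⁶ cells implanted) and were randomized at ~100 mm³, n = 6/group. Dosing was ip 20 mg/kg once daily, 5 days/week for 28 days, in 40% β-cyclodextrin in ddH₂O, against vehicle. Body weight was monitored throughout as a surrogate toxicity marker.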

CWR22R [7] = assay: Antitumor activity against human CWR22Rv1 cells xenografted in SCID mouse assessed as reduction in fAR protein expression at 20 mg/kg, ip dosed once daily for 5 days per week for 28 days by SDS-PAGE and Western blotting method; type: functional, organism-based; set-up: dose 20 mg/kg; procedure, shortened: as §1
CWR22R [8] = assay: Antitumor activity against human CWR22Rv1 cells xenografted in SCID mouse assessed as reduction in Mnk1/2 protein expression at 20 mg/kg, ip dosed once daily for 5 days per week for 28 days by SDS-PAGE and Western blotting method; type: functional, organism-based; set-up: dose 20 mg/kg; procedure, shortened: as §1
CWR22R [9] = assay: Antitumor activity against human CWR22Rv1 cells xenografted in SCID mouse assessed as reduction in peIF4E protein expression at 20 mg/kg, ip dosed once daily for 5 days per week for 28 days by SDS-PAGE and Western blotting method; type: functional, organism-based; set-up: dose 20 mg/kg; procedure, shortened: as §1
CWR22R [10] = assay: Antitumor activity against human CWR22Rv1 cells xenografted in SCID mouse assessed as reduction in cyclin D1 protein expression at 20 mg/kg, ip dosed once daily for 5 days per week for 28 days by SDS-PAGE and Western blotting method; type: functional, organism-based; set-up: dose 20 mg/kg; procedure, shortened: as §1

CC1=C(/C=C/C(C)=C/C=C/C(C)=C\C(=O)Nc2cccc(F)c2)C(C)(C)CCC1n1ccnc1 (stereo unspecified)
Activity (CWR22R [1]): Active
Activity (LNCaP [2]): Active
Activity (LNCaP [3]): Active
Activity (LNCaP [4]): Active
T/C [5]: 38.8%
inhibition in vivo at 20 mg/kg [6]: 61.2%
Activity (Mus musculus): Non-toxic
Activity (CWR22R [7]): Active
Activity (CWR22R [8]): Active
Activity (CWR22R [9]): Active
Activity (CWR22R [10]): Active
